Among the data in ChEMBL document CHEMBL1275490, “Antifungal resistance of Candida glabrata vaginal isolates and development of a quantitative reverse transcription-PCR-based azole susceptibility assay” (2008) are Activity values, retold here.

What all share (assay type): functional
Assay [1] has as its system Nakaseomyces glabratus. Description: Antifungal activity against Candida glabrata clinical isolate obtained from cervicovaginal candidiasis patient assessed as susceptible dose-dependent isolates by broth microdilution method. Summed up: (§1)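 C. glabrata isolates were recovered from cervicovaginal swabs. Species was identified by in-house species-specific real-time PCR and confirmed on chromogenic Candida agar. Susceptibility was tested by CLSI M27-A2 broth microdilution, and isolates were classed as S, S-DD or R from the MIC. Voriconazole categories used proposed breakpoints.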
Background: In broth dilution the organism is exposed to a series of concentrations in liquid medium.

Assay [2] has as its system Nakaseomyces glabratus. As to the kind of experiment: Antifungal activity against Candida glabrata clinical isolate overexpressing CDR1 gene obtained from cervicovaginal candidiasis patient assessed as resistant isolates by broth microdilution method. Put shortly:
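Cervicovaginal swab isolates were classed by CLSI M27-A2 broth microdilution MIC. For expression, RNA came from mid-log cultures, column-purified and DNase-treated. Duplex qRT-PCR measured CDR1 (also PDH1, PDR1) against ACT1 as control, in triplicate independent amplifications from the same RNA. A ≥3-fold rise in CDR1 expression […].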

Assay [3] concerns Nakaseomyces glabratus. As to the kind of experiment: Antifungal activity against Candida glabrata clinical isolate obtained from cervicovaginal candidiasis patient assessed as susceptible isolates by broth microdilution method. Put shortly: as §1
For assay [4], the system named is Nakaseomyces glabratus. Description: Antifungal activity against Candida glabrata clinical isolate obtained from vulvovaginal candidiasis patient assessed as susceptible isolates by broth microdilution method. Summed up:
as §1

Assay [5] has as its system Nakaseomyces glabratus. As to the kind of experiment: Antifungal activity against Candida glabrata clinical isolate obtained from vulvovaginal candidiasis patient assessed as resistant isolates by broth microdilution method. Summed up: as §1

As for `C[C@@H](c1ncncc1F)[C@](O)(Cn1cncn1)c1ccc(F)cc1F` [VORICONAZOLE], the Activity in the assay with Nakaseomyces glabratus [1] is 13.7%; in the assay with Nakaseomyces glabratus [2], 24%; in the assay with Nakaseomyces glabratus [3] it was 62.3%.
For the compound `Clc1ccc(COC(Cn2ccnc2)c2ccc(Cl)cc2Cl)c(Cl)c1` (stereo not given) [MICONAZOLE], the Activity with Nakaseomyces glabratus [1] is on record as 0%; in the assay with Nakaseomyces glabratus [3], 100%.
Turning to `OC(Cn1cncn1)(Cn1cncn1)c1ccc(F)cc1F` [FLUCONAZOLE], the Activity with Nakaseomyces glabratus [4] was found to be 15.2%; in the assay with Nakaseomyces glabratus [1], 42.2%; in the assay with Nakaseomyces glabratus [2], 26.9%; in the assay with Nakaseomyces glabratus [5], 51.8%; with Nakaseomyces glabratus [3], 30.9%.
